Read-outs that look alike come from different tables or passages of the source. One block for each compound: values may come before it.
Legend:
[1] = for Increase in AUC with fostamatinib / Individual Cmax differences (warfarin alone to warfarin plus fostamatinib): human; for Increase in AUC with fostamatinib / Individual Cmax differences (warfarin alone to warfarin plus fostamatinib) / Individual AUC differences / Prolongation of t½λz: in vivo
[2] = format: in vivo, human; settings: for Change in AUCss on fostamatinib co-administration with OC / Change in Cmax,ss on fostamatinib co-administration with OC: increase in exposure
[3] = not given; remark: listed apart in the source
BCRP = settings: read-out: half maximal inhibitory concentration (IC50), BCRP; in vitro; ref AstraZeneca, data on file; cited from earlier work
[4] = typical value; not determined in the current studies; cited from earlier work
[5] = test system: progesterone, luteinizing hormone, follicle-stimulating hormone, sex hormone-binding globulin; assay: OC interaction study, pharmacodynamics; format: in vivo, human
[6] = Safety and tolerability, all three studies; format: in vivo, human
How it was run: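 Healthy subjects. Safety set was everyone given at least one dose of investigational product, with all available data used. Assessed throughout: incidence and severity of adverse events, clinical laboratory data, vital signs, 12-lead ECG and physical examination. AEs were tabulated by MedDRA. In the statin study, single statin doses were given alone and then with fostamatinib in a two-period, fixed-sequence design.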

[7] = test system: international normalized ratio (INR); assay: Warfarin interaction study, pharmacodynamics; design: species or system human; settings: in vivo
[8] = cited from earlier work
[9] = fostamatinib co-administration with OC

Decrease in half-life in the presence of fostamatinib (human, in vivo): about 1.5 h | Increase in AUC with fostamatinib (human, in vivo): 74% | Increase in Cmax with fostamatinib (human, in vivo): 83%
SMILES: CCC(C)(C)C(=O)O[C@H]1C[C@@H](C)C=C2C=C[C@H](C)[C@H](CC[C@@H](O)C[C@@H](O)CC(=O)O)[C@H]21 [Simvastatin acid, simvastatin acid]

AUCss ratio Microgynon + fostamatinib/microgynon alone ([2]; geometric LS mean ratio): 105.1% | Change in AUCss on fostamatinib co-administration with OC [2]: 5% | Change in Cmax,ss on fostamatinib co-administration with OC [2]: −3%
SMILES: C#C[C@]1(O)CC[C@H]2[C@@H]3CCC4=CC(=O)CC[C@@H]4[C@H]3CC[C@@]21CC [Levonorgestrel, levonorgestrel]

Increase in AUC with fostamatinib ([3]; human, in vivo): 96% | Increase in Cmax with fostamatinib ([3]; human, in vivo): 88%
SMILES: CC(C)c1nc(N(C)S(C)(=O)=O)nc(-c2ccc(F)cc2)c1/C=C/[C@@H](O)C[C@@H](O)CC(=O)O [Rosuvastatin, rosuvastatin]
absorption (restricted by BCRP) [8]: 50%

Change in tmax with fostamatinib (human, in vivo): marginal change | Decrease in half-life in the presence of fostamatinib (human, in vivo): approximately 3 h | Net apparent reduction in clearance (with fostamatinib): 40.3%
SMILES: CCC(C)(C)C(=O)O[C@H]1C[C@@H](C)C=C2C=C[C@H](C)[C@H](CC[C@@H]3C[C@@H](O)CC(=O)O3)[C@H]21 [Simvastatin, simvastatin]

Second part, the compound before the results:

SMILES: CC(=O)C[C@@H](c1ccccc1)c1c(O)c2ccccc2oc1=O [S-Warfarin, S-warfarin]
Increase in AUC with fostamatinib [1]: 13% | Individual Cmax differences (warfarin alone to warfarin plus fostamatinib) [1]: −25.6 to 27% | Individual AUC differences [1]: 0.0-36.0% | Prolongation of t½λz [1]: approximately 6 h

SMILES: C#C[C@]1(O)CC[C@H]2[C@@H]3CCc4cc(O)ccc4[C@H]3CC[C@@]21C [Ethinyl estradiol, ethinyl estradiol]
AUCss ratio Microgynon + fostamatinib/microgynon alone ([2]; geometric LS mean ratio): 128.2% | Cmax,ss ratio Microgynon + fostamatinib/microgynon alone ([2]; geometric LS mean ratio): 134.3% | Change in AUCss on fostamatinib co-administration with OC [2]: 28% | Change in Cmax,ss on fostamatinib co-administration with OC [2]: 34%

SMILES: COc1cc(Nc2ncc(F)c(Nc3ccc4c(n3)NC(=O)C(C)(C)O4)n2)cc(OC)c1OC [R406]
Cmax,ss, geometric mean ([1]; Fostamatinib + warfarin): 557 ng/mL | Increase in exposure ([3]; fostamatinib combined with rosuvastatin): ≈ 10% | Cmax,ss, geometric mean ([2]; Fostamatinib + OC, period 2 day 21): 812 ng/mL | Increase in exposure (fostamatinib combined with simvastatin): ≈ 10% | IC50 (BCRP): 31 nM | half-life [4]: ~ 14 h

SMILES: CC(=O)C[C@H](c1ccccc1)c1c(O)c2ccccc2oc1=O [R-Warfarin, R-warfarin]
Increase in AUC with fostamatinib [1]: 18% | Individual Cmax differences (warfarin alone to warfarin plus fostamatinib) [1]: −16.1 to 22% | Individual AUC differences [1]: 5.0-33.0% | Prolongation of t½λz [1]: approximately 6 h

SMILES: COc1cc(Nc2ncc(F)c(Nc3ccc4c(n3)N(COP(=O)(O)O)C(=O)C(C)(C)O4)n2)cc(OC)c1OC [Fostamatinib, fostamatinib]
Decrease in exposure to follicle-stimulating hormone [5, 9]: ≈ 20% | Decrease in exposure to luteinizing hormone [5, 9]: ≈ 20% | Luteinizing hormone AUCss ratio Microgynon + fostamatinib/microgynon alone ([5]; in vivo): 83.2% | Luteinizing hormone Cmax,ss ratio Microgynon + fostamatinib/microgynon alone ([5]; in vivo): 75.6% | Progesterone AUCss ratio Microgynon + fostamatinib/microgynon alone ([5]; in vivo): 104.3% | Progesterone Cmax,ss ratio Microgynon + fostamatinib/microgynon alone ([5]; in vivo): 99.8% | Tolerability [6]: well tolerated | AUCINR,0–168 ratio Warfarin + fostamatinib/warfarin alone [7]: 97.0% | INRmax ratio Warfarin + fostamatinib/warfarin alone [7]: 89.7% | IC50 (BCRP): 50 nM
